From PubChem
PGC1a acetyl inh = lowers PGC1a acetylation signal in U2OS cells | AlphaScreen anti-acetyl-lysine; with virally co-expressed GCN5 acetyltransferase | inhibition, % at 15.6 µM | 350,000 tested, 0.17% active;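 active = every replicate shows inhibition of at least 40%; inconclusive = mean inhibition at least 40% but some replicate below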;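 note: 0% = neutral control wells and 100% = positive control wells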
Casp6 inh = blocks human caspase-6 cleavage activity; AID 686996; purified caspase-6, Z-VEID-R110 cleavage fluorescence; 350,000 tested, 0.53% active; inhibition, % at 12.5 µM; P55212;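 active = mean inhibition across replicates at least about 35%, with every replicate also reaching that limit, limit read from the data; inconclusive = only one of the two criteria met; inactive = neither criterion met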;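 note: 0% = median of neutral control wells and 100% = no fluorescence left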
S100A4 MyoIIA = blocks human S100A4 binding to myosin IIA peptide; inhibition, % at 10.7 µM; 360,000 tested, 0.14% active; S100A4/TAMRA-MyoIIA peptide fluorescence polarization; P26447;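 active = mean inhibition of at least 70% across replicates, with every replicate also reaching that level; inconclusive = mean inhibition reaches 70% but some replicates fall short; inactive = mean inhibition below 70%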
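Compound dosing: one dose per compound; test system: human S100A4 monomer with TAMRA-labelled myosin IIA peptide; probe or stimulus: TAMRA-labelled myosin IIA heavy-chain peptide probe, 5 nM; medium: HEPES buffer with Ca2+, pH 7.2; schedule: 5 min incubation before reading; benchmarks: neutral control DMSO, positive control TFP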
ERAP1 HTS inh = blocks human ERAP1 aminopeptidase activity. Q9NZ08. recombinant ERAP1, Leu-AMC fluorescence, 60 min. inhibition, % at 10.7 µM. 340,000 tested, 0.15% active. AID 652197;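 active = mean replicate inhibition of at least 30%, or all replicates individually reaching that 30% level; inactive = mean below 30% and not every replicate reaching it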;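 note: 0% = neutral control wells and 100% = L-leucinethiol positive control wells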
Target sequence (Q9NZ08 whole entry, looked up): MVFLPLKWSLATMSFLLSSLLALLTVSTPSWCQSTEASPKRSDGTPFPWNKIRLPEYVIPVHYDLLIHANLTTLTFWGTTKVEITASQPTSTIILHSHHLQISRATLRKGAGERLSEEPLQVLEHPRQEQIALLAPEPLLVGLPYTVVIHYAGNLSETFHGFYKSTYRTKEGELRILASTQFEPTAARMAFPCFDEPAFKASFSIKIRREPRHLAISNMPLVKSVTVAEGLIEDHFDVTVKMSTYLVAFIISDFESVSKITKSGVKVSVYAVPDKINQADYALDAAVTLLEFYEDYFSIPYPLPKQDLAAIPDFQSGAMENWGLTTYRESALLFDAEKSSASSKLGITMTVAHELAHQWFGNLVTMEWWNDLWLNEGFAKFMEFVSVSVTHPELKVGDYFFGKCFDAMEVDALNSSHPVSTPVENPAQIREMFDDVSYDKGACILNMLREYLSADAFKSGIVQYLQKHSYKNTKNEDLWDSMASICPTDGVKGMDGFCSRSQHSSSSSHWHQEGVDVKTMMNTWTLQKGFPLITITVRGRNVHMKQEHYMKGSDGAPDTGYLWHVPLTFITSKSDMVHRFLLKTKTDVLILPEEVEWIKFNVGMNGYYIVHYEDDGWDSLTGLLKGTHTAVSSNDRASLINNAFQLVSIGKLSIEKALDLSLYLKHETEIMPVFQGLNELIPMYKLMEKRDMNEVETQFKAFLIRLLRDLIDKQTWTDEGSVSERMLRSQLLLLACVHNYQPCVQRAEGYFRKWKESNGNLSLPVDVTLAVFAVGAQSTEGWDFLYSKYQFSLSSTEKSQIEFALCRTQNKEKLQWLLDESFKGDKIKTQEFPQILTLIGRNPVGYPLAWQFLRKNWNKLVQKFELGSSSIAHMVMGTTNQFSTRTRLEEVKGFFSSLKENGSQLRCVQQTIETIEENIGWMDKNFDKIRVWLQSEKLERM
rRNA inh HTS = inhibitors of bacterial rRNA selective over humanized ribosomes; E. coli WT GFP vs humanized-ribosome RFP mutants, fluorescence, 24 h; stronger effect = lower value; DMSO median 0, no signal -100; GFP signal change (wild-type ribosome), % (no concentration beside the values); 350,000 tested, 1.6% active; AID 720706;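 active = significant combined selectivity score with lowered wild-type GFP, culture density cut under 30%, mutant RFP and density less affected; inactive = any of these conditions unmet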
ARNT TACC3 PPI = disrupts binding between human ARNT and TACC3 | AlphaScreen His-ARNT PAS-B/GST-TACC3 binding, luminescence; TACC3 fragment carries E629A point mutation | inhibition, % at 9.99 µM | 390,000 tested, 0.66% active | AID 623870;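 active = mean inhibition of replicates at least 50% and at least half of replicates each reaching 50%; inconclusive = half or more replicates reach 50% but mean below 50%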;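 note: 0% = complete ARNT plus TACC3 wells and 100% = ARNT alone without TACC3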
AID977621 = growth inhibition of wild-type GFP E. coli, dose response, H69 mutant RFP, cherry-pick; shares compounds with rRNA inh HTS; activity change, negative = inhibition at 50 µM; 1,900 tested, under 10 active; E. coli wild-type GFP strain growth, fluorescence, 24 h;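 active = Wild-type ribosome reporter drop at least double the humanized mutant ribosome reporter drop, growth loss under a set limit; inconclusive = no clear call, values can overlap the other calls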;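 note: wild-type GFP and H69 mutant RFP strains grown together 50/50 in each well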
AID977628 = growth of wild-type and h24-humanized E. coli strains – h24 mutant RFP vs wild-type GFP, cherry-pick, dose response; shares compounds with rRNA inh HTS; E. coli WT GFP strain growth, fluorescence, 24 h; activity change, negative = inhibition at 50 µM; 1,900 tested, under 10 active; AID 977628;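 active = compound lowering the normal-ribosome reporter at least twice as much as the humanized-ribosome reporter, growth loss under a set limit; inconclusive = no clear call, values can overlap the other calls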;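 note: wild-type GFP and h24 humanized RFP strains co-cultured 1 to 1 per well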
Numbers without * were called inactive. Hits are enriched below; roughly 2.4% of the tested compounds scored in any of these assays.

What do the screens show for `O=C(N[C@H]1CC[C@H](CCn2cc(-c3ccccn3)nn2)O[C@H]1CO)c1ccc(F)cc1`?
PGC1a acetyl inh: 10.9; Casp6 inh: 3.0; S100A4 MyoIIA: 2.5; ERAP1 HTS inh: 1.8; rRNA inh HTS: 1.9

How did CCOC(=O)c1cnc2c(ccc3ccccc32)c1NCCCN(C)C do in these assays?
PGC1a acetyl inh: -0.2; Casp6 inh: -10.7; S100A4 MyoIIA: 1.9; ERAP1 HTS inh: -0.7; rRNA inh HTS: -26.2*; ARNT TACC3 PPI: -0.4; AID977621: -4.27

How did Cc1cc(NC(=O)CS(=O)(=O)c2cn(Cc3cccc(Br)c3)c3ccccc23)no1 do in these assays?
Casp6 inh: -4.1; S100A4 MyoIIA: -5.3; rRNA inh HTS: -21.4*; AID977621: -15.2

Results for COc1ccc(S(=O)(=O)Nc2cccc3c2O[C@H](CN(C)C(=O)Nc2ccccc2)[C@@H](C)CN([C@@H](C)CO)C3=O)cc1 ?
PGC1a acetyl inh: -3.3; Casp6 inh: -1.3; S100A4 MyoIIA: -7.6; ERAP1 HTS inh: 1.9; rRNA inh HTS: 1.4

How did C=CCNC1=C(Cl)C(=O)c2ccccc2C1=O do in these assays?
ARNT TACC3 PPI: 4.2

Results for O=C(CSc1ccc2nnc(-c3ccncc3)n2n1)Nc1ccc2c(c1)OCO2 ?
PGC1a acetyl inh: -2.9; Casp6 inh: 2.1; S100A4 MyoIIA: -14.2; ERAP1 HTS inh: 0.8; rRNA inh HTS: 5.2; ARNT TACC3 PPI: -3.3

Results for CO[C@H]1CN(C)C(=O)c2ccc(NC(=O)C3CC3)cc2OC[C@H](C)N(Cc2cccc(F)c2)C[C@@H]1C ?
PGC1a acetyl inh: -10.9; Casp6 inh: -0.7; S100A4 MyoIIA: 5.1; ERAP1 HTS inh: 1.0; rRNA inh HTS: -1.0

Results for Cc1occc1-c1nnc(SCC(=O)Nc2nc(-c3ccccc3)cs2)o1 ?
PGC1a acetyl inh: -10.2; Casp6 inh: -3.7; S100A4 MyoIIA: 0.7; ERAP1 HTS inh: 0.3; rRNA inh HTS: -24.4*; ARNT TACC3 PPI: -2.9; AID977621: inconclusive; AID977628: -7.24

How did Cc1noc(C)c1S(=O)(=O)N(Cc1ccccc1)C(C)C do in these assays?
PGC1a acetyl inh: -13.9; Casp6 inh: -2.7; S100A4 MyoIIA: -2.1; ERAP1 HTS inh: -2.1; rRNA inh HTS: -18.9*; AID977621: 2.39; AID977628: -6.83

What do the screens show for `CCSc1nc2ccccc2c(=O)n1CCc1ccc(OC)c(OC)c1`?
PGC1a acetyl inh: -25.7; Casp6 inh: 4.7; S100A4 MyoIIA: 0.8; ERAP1 HTS inh: 2.1; rRNA inh HTS: -33.5*; ARNT TACC3 PPI: -1.7; AID977628: inconclusive

What do the screens show for `C[C@H]1CN([C@@H](C)CO)C(=O)c2cc(NS(=O)(=O)c3ccc(Cl)cc3)ccc2O[C@H]1CN(C)Cc1ccc(C(=O)Nc2ccccc2N)cc1`?
PGC1a acetyl inh: 3.2; Casp6 inh: 4.0; S100A4 MyoIIA: -2.5; ERAP1 HTS inh: -1.4; rRNA inh HTS: -0.7

What do the screens show for `CC(/C=C1\SC(=S)N(NS(=O)(=O)c2ccc(C)cc2)C1=O)=C\c1ccccc1`?
PGC1a acetyl inh: 7.2; Casp6 inh: 0.1; S100A4 MyoIIA: 1.5; ERAP1 HTS inh: 18.2; rRNA inh HTS: -28.8; ARNT TACC3 PPI: -7.4

How did C[C@@H]1CN([C@H](C)CO)C(=O)c2cc(NC(=O)CCN3CCOCC3)ccc2O[C@H]1CN(C)Cc1ccc(Cl)c(Cl)c1 do in these assays?
PGC1a acetyl inh: 4.1; Casp6 inh: 2.7; S100A4 MyoIIA: 6.7; ERAP1 HTS inh: 0.0; rRNA inh HTS: -3.5; ARNT TACC3 PPI: 17.1

Results for C[C@H](CO)N1C[C@H](C)[C@@H](CN(C)C(=O)c2ccc3c(c2)OCO3)Oc2ncc(C#Cc3ccccc3F)cc2C1=O ?
PGC1a acetyl inh: -11.3; Casp6 inh: 5.1; S100A4 MyoIIA: -2.7; ERAP1 HTS inh: -3.4; rRNA inh HTS: -0.7; ARNT TACC3 PPI: -1.1

How did C[C@H]1CN([C@@H](C)CO)C(=O)c2cc(-c3cncnc3)cnc2O[C@@H]1CN(C)C(=O)Nc1ccc2c(c1)OCO2 do in these assays?
PGC1a acetyl inh: -1.0; Casp6 inh: 1.5; S100A4 MyoIIA: -0.2; ERAP1 HTS inh: 1.7; rRNA inh HTS: 1.5; ARNT TACC3 PPI: -12.6

Results for CCCNC(=O)N1CC2(CN(S(=O)(=O)c3ccc(OC)cc3)C2)c2c(n(C)c3cc(OC)ccc23)[C@@H]1CO ?
PGC1a acetyl inh: 1.6; S100A4 MyoIIA: -9.9; rRNA inh HTS: -2.0

What do the screens show for `O=S1(=O)N[C@H](Cc2ccccc2)COc2cc(N3CCSCC3)ccc21`?
Casp6 inh: -0.1; S100A4 MyoIIA: -3.4; rRNA inh HTS: -16.5*; AID977621: -0.847; AID977628: -10.2

What do the screens show for `C[C@H](NC(=O)C[C@@H]1C[C@H]2c3cc(NC(=O)Nc4ccc(C(F)(F)F)cc4)ccc3O[C@H]2[C@H](CO)O1)c1ccccc1`?
PGC1a acetyl inh: 24.1; Casp6 inh: 4.9; S100A4 MyoIIA: -8.2; ERAP1 HTS inh: -0.5; rRNA inh HTS: -22.7; ARNT TACC3 PPI: 4.2

How did O=S(=O)(c1cccc(-c2nc3ccccc3s2)c1)N1CCCC1 do in these assays?
PGC1a acetyl inh: 0.2; Casp6 inh: 8.9; S100A4 MyoIIA: 0.5; ERAP1 HTS inh: 0.7; rRNA inh HTS: -22.1*; ARNT TACC3 PPI: -0.4; AID977621: -0.211; AID977628: inconclusive

How did CC1Cc2cc(S(=O)(=O)N3CCN(c4cccc(Cl)c4)CC3)ccc2N1C(=O)C1CC1 (stereo not drawn) do in these assays?
PGC1a acetyl inh: 2.9; Casp6 inh: -0.3; S100A4 MyoIIA: -0.5; ERAP1 HTS inh: 3.7; rRNA inh HTS: -25.5*; ARNT TACC3 PPI: -0.6; AID977621: -5.45; AID977628: -8.8

Results for CCOCCCNC(=S)N1CCN(c2nc(-c3ccccc3)cs2)CC1 ?
PGC1a acetyl inh: -5.3; Casp6 inh: -4.9; S100A4 MyoIIA: 0.8; ERAP1 HTS inh: 1.6; rRNA inh HTS: -19.7; ARNT TACC3 PPI: 4.6

What do the screens show for `NC(=O)c1sc2nnc(-c3ccccc3)c(-c3ccccc3)c2c1N`?
PGC1a acetyl inh: 2.6; Casp6 inh: 3.5; S100A4 MyoIIA: -4.8; ERAP1 HTS inh: 6.4; rRNA inh HTS: -28.6*; ARNT TACC3 PPI: 1.7; AID977628: -8.11

What do the screens show for `CCCNC(=O)C[C@@H]1C[C@@H]2c3cc(NC(=O)c4ccc5c(c4)OCO5)ccc3O[C@@H]2[C@H](CO)O1`?
PGC1a acetyl inh: -0.7; rRNA inh HTS: 1.0; ARNT TACC3 PPI: -9.3

Results for CC(=O)N1[C@H](CO)[C@H](c2ccc(C3=CCCC3)cc2)C12CN(C(=O)C1CC1)C2 ?
PGC1a acetyl inh: -0.1; Casp6 inh: -0.1; S100A4 MyoIIA: 0.0; ERAP1 HTS inh: 2.4; rRNA inh HTS: 2.2

Results for CC(C)C(=O)Nc1ccc2c(c1)C(=O)N(C)[C@H]1CC[C@@H](CC(=O)NC3CCCC3)O[C@@H]1CO2 ?
PGC1a acetyl inh: 2.2; Casp6 inh: -2.6; S100A4 MyoIIA: -3.2; ERAP1 HTS inh: -1.5; rRNA inh HTS: 3.4; ARNT TACC3 PPI: -1.8
